≈ marks a conversion by molar mass, not a printed value.
Tests used:
[1] = AUC (0 to t) in Swiss mouse at 10 mg/kg, po by ESI-LC/MS/MS method; assay type: ADME, organism-based; design: dose 10 mg/kg, route oral; conditions: plasma
In short: (§1)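 Oral dose of 10 mg/kg, given as a 1 mg/ml suspension in 0.5% CMC with Tween 80 to weighed Swiss mice (n = 4). Blood was drawn at 0.08–24 h, and plasma was kept on ice, centrifuged at 4 °C and stored at −80 °C. Levels were measured by ESI-LC/MS/MS. Parameters came from non-compartmental analysis: Cmax and Tmax read from the profile, AUC0–t by linear trapezoidal rule, AUCinf extrapolated, and T1/2 = 0.693/λz.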

[2] = Cmax in Swiss mouse at 10 mg/kg, po by ESI-LC/MS/MS method; assay type: ADME, organism-based; design: dose 10 mg/kg, route oral; conditions: in vivo; in short: as §1
[3] = AUC (infinity) in Swiss mouse at 10 mg/kg, po by ESI-LC/MS/MS method; assay type: ADME, organism-based; design: time infinity, dose 10 mg/kg, route oral; conditions: plasma; in short: as §1
[4] = Tmax in Swiss mouse at 10 mg/kg, po by ESI-LC/MS/MS method; assay type: ADME, organism-based; design: dose 10 mg/kg, route oral; conditions: in vivo; in short: as §1
Mus musculus = assay: Antihyperlipidemic activity in Swiss mouse assessed as reduction in plasma triglyceride level at 3 mg/kg, po after 1 to 4 hrs by acute fat tolerance test relative to control; assay type: functional; design: scale not given: the % may be the effect or the level left
In short: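 Fasted Swiss mice (4–5 weeks, 25–30 g) were given 3 mg/kg by oral gavage as a suspension in 0.5% CMC with Tween 80, or vehicle (0.5% CMC). An olive oil bolus (10 ml/kg) followed 1 h later. Plasma was taken at 1, 2, 3 and 4 h and triglycerides were measured with a kit. The triglyceride AUC0–4 h was expressed as percent reduction, with the vehicle group taken as 100%.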

[5] = Half life in Swiss mouse at 10 mg/kg, po by ESI-LC/MS/MS method; assay type: ADME, organism-based; design: dose 10 mg/kg, route oral; conditions: in vivo; in short: as §1
[6] = Solubility of the compound at pH 7.4; assay type: physicochemical; conditions: buffer

Row | AUC(0-t) [1] [ng·h/mL] | Cmax [2] [µM] | AUC(0-inf) [3] [ng·h/mL] | Tmax [4] [min] | half-life [5] [min] | solubility [6] [µg/mL] | SMILES | Activity (Mus musculus) [%]
1 | 5340 | 5.3 | 5350 | 15 | 37.2 | 10 (≈ 21.6 µM) | CC(C)[C@H](NC(=O)c1ccc(-c2ccc(Nc3nc4ccc(F)cc4s3)cc2)cc1)C(=O)O | 90
2 | 623 | 1.9 | 672 | 9.6 | 29.4 |  | CC(C)[C@H](NC(=O)c1ncc(-c2ccc(NC(=O)Nc3ccccc3Cl)cc2)s1)C(=O)O | 82
3 | 7060 | 11.3 | 7070 | 10.2 | 49.8 |  | CC(C)[C@H](NC(=O)c1ncc(-c2ccc(NC(=O)c3ccc(C(C)(C)C)cc3)cc2)s1)C(=O)O | 87
